From ChEMBL document CHEMBL4190233, “Exploring the cycloheptathiophene-3-carboxamide scaffold to disrupt the interactions of the influenza polymerase subunits and obtain potent anti-influenza activity” (Eur J Med Chem, 2017)

How the values were obtained:
[1] = Cytotoxicity against MDCK cells assessed as reduction in cell viability after 48 hrs by MTT assay; format: cell-based, Canis lupus familiaris; settings: dog
Outline: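 MDCK cells, 2 x 10⁴/well, grown 24 h, then exposed to serial compound dilutions or DMSO in DMEM/10% FBS for 48 h at 37 °C. MTT (5 mg/mL in PBS) was added for 4 h, then cells were lysed in solubilization solution overnight at 37 °C and read at 620 nm.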

[2] = test system: Influenza A virus; assay: Antiviral activity against Influenza A virus A/PR/8/34 (H1N1) infected in MDCK cells measured after 48 hrs post infection by plaque reduction assay; format: functional, organism-based; settings: A/Puerto Rico/8/1934(H1N1)
Outline: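 MDCK cells, 5 x 10⁵/well, grown 24 h at 37 °C, washed in serum-free DMEM, then infected with A/PR/8/34 (Cambridge lineage) at 40 PFU/well for 1 h at 37 °C. Medium held TPCK-trypsin 1 μg/mL and 0.14% BSA, with compound at varied concentrations or DMSO. Overlay was the same medium plus 1.2% Avicel. At 48 h cells were formaldehyde-fixed and toluidine-blue stained. Plaques were counted against DMSO (100%).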

[3] = biological target: PA/PB1 (Influenza A virus (A/Puerto Rico/8/1934(H1N1)), UniProt P03431+P03433); assay: Inhibition of Influenza A virus 6His-tagged PA (239 to 716 residues)/GST-tagged PB1 (1 to 25 residues) protein-protein interaction expressed in Escherichia coli measured after overnight incubation by ELISA
[4] = Therapeutic index, ratio of CC50 for MDCK cells to EC50 for Influenza A virus A/PR/8/34 (H1N1) infected in MDCK cells; format: toxicity, cell-based; settings: dog, read-out: Ratio CC50/EC50

| SMILES | CC50 at 48 h [1] [µM] | EC50 [2] [µM] | IC50 [3] [µM] | selectivity ratio [4] |
| --- | --- | --- | --- | --- |
| CSCC[C@H](N)C(=O)N[C@@H](CC(=O)O)C(=O)N[C@H](C(=O)N[C@@H](CC(N)=O)C(=O)N1CCC[C@H]1C(=O)N[C@H](C(=O)N[C@@H](CC(C)C)C(=O)N[C@@H](CC(C)C)C(=O)N[C@@H](Cc1ccccc1)C(=O)N[C@@H](CC(C)C)C(=O)N[C@@H](CCCCN)C(=O)N[C@H](C(=O)N1CCC[C@H]1C(=O)N[C@@H](C)C(=O)N[C@@H](CCC(N)=O)C(=O)O)C(C)C)[C@@H](C)O)C(C)C | > 100 | 41 |  |  |
| O=C(Nc1sc2c(c1C(=O)Nc1ccccc1O)CCCCC2)c1ccccn1 | > 250 | 8.2 | 118 |  |
| CC(C)(C)NC(=O)c1c(NC(=O)c2ccccc2O)sc2c1CCCCC2 | > 250 | > 100 | 156 |  |
| O=C(Nc1sc2c(c1C(=O)Nc1nccs1)CCCCC2)c1ccccc1O | > 250 | 0.18 | 69 | > 1390 |
| O=C(Nc1sc2c(c1C(=O)Nc1ccccc1O)CCCCC2)c1ccc(Cl)cc1 | 28 | 1.8 | 26 |  |
| O=C(Nc1sc2c(c1C(=O)NCc1ccccn1)CCCCC2)c1ccccc1O | > 250 | > 100 | 33 |  |
| O=C(Nc1sc2c(c1C(=O)Nc1ccccn1)CCCCC2)c1cccc(O)c1 | 248 | 22 | 23 |  |
| O=C(Nc1sc2c(c1C(=O)Nc1ccccn1)CCCCC2)c1ccccc1O | > 250 | 2.6 | 15 | > 96 |
| O=C(Nc1sc2c(c1C(=O)Nc1ccccn1)CCCCC2)c1ccc(O)cc1 | > 250 | 19 | 26 |  |
| O=C(Nc1sc2c(c1C(=O)NC1CCCCC1)CCCCC2)c1ccccc1O | 172 | > 100 | 114 |  |
| O=C(Nc1sc2c(c1C(=O)N1CCN(c3ccccn3)CC1)CCCCC2)c1ccccc1O | 145 | > 100 | 197 |  |
| O=C(Nc1sc2c(c1C(=O)NCc1ccccc1)CCCCC2)c1ccccc1O | 172 | > 100 | 191 |  |
| O=C(Nc1sc2c(c1C(=O)Nc1ccc(Cl)cc1)CCCCC2)c1ccccc1O | > 250 | 1.2 | 18 | > 200 |
| O=C(Nc1sc2c(c1C(=O)Nc1ccccc1)CCCCC2)c1ccccc1O | > 250 | 30 | 58 |  |
| COc1ccccc1C(=O)Nc1sc2c(c1C(=O)Nc1ccccn1)CCCCC2 | 147 | 86 | 22 |  |
| COc1ccccc1NC(=O)c1c(NC(=O)c2ccc(Cl)cc2)sc2c1CCCCC2 | > 250 | 24 | 45 |  |
| CC(C)NC(=O)c1c(NC(=O)c2ccccc2O)sc2c1CCCCC2 | > 250 | > 100 | > 200 |  |
| Nc1ccc(C(=O)Nc2sc3c(c2C(=O)Nc2ccccn2)CCCCC3)cc1 | > 250 | 0.26 | 65 |  |
| Nc1ccccc1C(=O)Nc1sc2c(c1C(=O)Nc1ccccn1)CCCCC2 | > 250 | 101 | > 200 |  |
| COc1ccccc1C(=O)Nc1sc2c(c1C(=O)Nc1ccc(Cl)cc1)CCCCC2 | > 250 | 82 | 78 |  |
| CN1CCN(C(=O)c2c(NC(=O)c3ccccc3O)sc3c2CCCCC3)CC1 | > 250 | 94 | > 200 |  |
| O=C(Nc1sc2c(c1C(=O)Nc1ccc(F)cc1)CCCCC2)c1ccccc1O | > 250 | 1.2 | 20 | > 200 |
| NC(=O)c1ncn([C@@H]2O[C@H](CO)[C@@H](O)[C@H]2O)n1 [RIBAVIRIN] | > 250 | 10 |  |  |
